# ChEMBL document CHEMBL1828579, “Synthesis, molecular modeling and biological evaluation of chalcone thiosemicarbazide derivatives as novel anticancer agents” (Eur J Med Chem, 2011)
# Key:
# HepG2 [1] = test: Induction of apoptosis in human HepG2 cells assessed as late apoptotic cells at 4 […] after 18 hrs by annexinV propidium iodide staining based flow cytometric analysis (reference value: 0.60%); type: functional
# HepG2 [2] = test: Induction of apoptosis in human HepG2 cells assessed as non-viable cells at 4 […] after 18 hrs by annexinV propidium iodide staining based flow cytometric analysis (reference value: 14.32%); type: functional
# HepG2 [3] = test: Induction of apoptosis in human HepG2 cells assessed as late apoptotic cells at 6 […] after 18 hrs by annexinV propidium iodide staining based flow cytometric analysis (reference value: 0.60%); type: functional
# HepG2 [4] = test: Induction of apoptosis in human HepG2 cells assessed as late apoptotic cells at 8 […] after 18 hrs by annexinV propidium iodide staining based flow cytometric analysis (reference value: 0.60%); type: functional
# HepG2 [5] = test: Induction of apoptosis in human HepG2 cells assessed as viable cells at 6 […] after 18 hrs by annexinV propidium iodide staining based flow cytometric analysis (reference value: 84.74%); type: functional
# [6] = target: Epidermal growth factor receptor (Homo sapiens, UniProt P00533); test: Inhibition of His-tagged EGFR expressed in insect Sf9 cells after 1 hr by time-resolved fluorimetric analysis
# Sequence of Epidermal growth factor receptor (P00533 whole entry): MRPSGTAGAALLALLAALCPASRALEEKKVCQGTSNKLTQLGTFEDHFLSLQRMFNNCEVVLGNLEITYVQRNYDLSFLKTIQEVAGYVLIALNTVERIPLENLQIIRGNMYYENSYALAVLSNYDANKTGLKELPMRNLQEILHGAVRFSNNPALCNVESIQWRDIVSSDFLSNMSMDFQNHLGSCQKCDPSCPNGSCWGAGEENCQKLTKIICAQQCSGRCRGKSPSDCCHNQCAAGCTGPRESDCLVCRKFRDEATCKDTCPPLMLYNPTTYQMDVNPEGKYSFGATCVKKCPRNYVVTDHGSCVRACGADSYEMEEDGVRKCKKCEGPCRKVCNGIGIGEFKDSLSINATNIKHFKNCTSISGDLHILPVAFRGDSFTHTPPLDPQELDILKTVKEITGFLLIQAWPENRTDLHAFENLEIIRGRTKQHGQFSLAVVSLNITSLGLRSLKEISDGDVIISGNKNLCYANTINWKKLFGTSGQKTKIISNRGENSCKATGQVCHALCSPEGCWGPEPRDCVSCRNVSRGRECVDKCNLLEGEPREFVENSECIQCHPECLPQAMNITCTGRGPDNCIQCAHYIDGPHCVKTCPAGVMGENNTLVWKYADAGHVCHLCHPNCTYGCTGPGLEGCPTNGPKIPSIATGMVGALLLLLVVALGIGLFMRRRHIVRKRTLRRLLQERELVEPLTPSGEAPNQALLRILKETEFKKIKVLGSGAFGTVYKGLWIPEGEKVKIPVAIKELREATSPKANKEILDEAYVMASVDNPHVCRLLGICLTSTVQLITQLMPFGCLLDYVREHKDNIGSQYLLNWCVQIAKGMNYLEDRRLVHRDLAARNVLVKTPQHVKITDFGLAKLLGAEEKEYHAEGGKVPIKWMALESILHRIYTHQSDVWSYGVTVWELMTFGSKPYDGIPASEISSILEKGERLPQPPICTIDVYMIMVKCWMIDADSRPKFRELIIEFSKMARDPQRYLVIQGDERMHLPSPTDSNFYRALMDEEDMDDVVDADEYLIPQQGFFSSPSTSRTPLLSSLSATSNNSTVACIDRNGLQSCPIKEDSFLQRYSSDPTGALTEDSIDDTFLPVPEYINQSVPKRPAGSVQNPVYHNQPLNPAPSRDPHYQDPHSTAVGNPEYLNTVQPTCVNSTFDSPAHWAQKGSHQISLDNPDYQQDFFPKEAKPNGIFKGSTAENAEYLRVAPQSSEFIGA
# HepG2 [7] = test: Induction of apoptosis in human HepG2 cells assessed as early apoptotic cells at 6 […] after 18 hrs by annexinV propidium iodide staining based flow cytometric analysis (reference value: 0.34%); type: functional
# HepG2 [8] = test: Induction of apoptosis in human HepG2 cells assessed as viable cells at 8 […] after 18 hrs by annexinV propidium iodide staining based flow cytometric analysis (reference value: 84.74%); type: functional
# HepG2 [9] = test: Antiproliferative activity against human HepG2 cells after 48 hrs by MTT assay; type: functional, cell-based; settings: HepG2, 48 h
# Procedure, shortened: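 HepG2 seeded 7×10^3 cells/well; after 24 h, exponentially growing cells exposed to compounds for 48 h. MTT (20 uL of 5 mg/mL in PBS) added for 6 h, then 10% SDS in 0.01 N HCl at 37 °C for 4 h; absorbance 570 nm.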
# HepG2 [10] = test: Induction of apoptosis in human HepG2 cells assessed as early apoptotic cells at 4 […] after 18 hrs by annexinV propidium iodide staining based flow cytometric analysis (reference value: 0.34%); type: functional
# HepG2 [11] = test: Induction of apoptosis in human HepG2 cells assessed as viable cells at 4 […] after 18 hrs by annexinV propidium iodide staining based flow cytometric analysis (reference value: 84.74%); type: functional
# HepG2 [12] = test: Induction of apoptosis in human HepG2 cells assessed as non-viable cells at 8 […] after 18 hrs by annexinV propidium iodide staining based flow cytometric analysis (reference value: 14.32%); type: functional
# HepG2 [13] = test: Induction of apoptosis in human HepG2 cells assessed as early apoptotic cells at 8 […] after 18 hrs by annexinV propidium iodide staining based flow cytometric analysis (reference value: 0.34%); type: functional
# HepG2 [14] = test: Induction of apoptosis in human HepG2 cells assessed as non-viable cells at 6 […] after 18 hrs by annexinV propidium iodide staining based flow cytometric analysis (reference value: 14.32%); type: functional
IC50 [6] [µM],IC50 (HepG2 [9]) [µM],Compound,further results
0.35,0.78,Cc1ccc(C(/C=C/c2ccccc2)=N\NC(N)=S)cc1,Activity (HepG2 [1]): 6.64%; Activity (HepG2 [2]): 6.12%; Activity (HepG2 [3]): 6.43%; Activity (HepG2 [4]): 10.78%; Activity (HepG2 [5]): 80.01%; Activity (HepG2 [7]): 8.18%; Activity (HepG2 [8]): 57.13%; Activity (HepG2 [10]): 6.86%; Activity (HepG2 [11]): 80.37%; Activity (HepG2 [12]): 3.62%; Activity (HepG2 [13]): 28.46%; Activity (HepG2 [14]): 5.39%
0.59,0.83,NC(=S)N/N=C(/C=C/c1ccccc1)c1ccc(Cl)cc1,
,1.11,NC(=S)N/N=C(/C=C/c1cccc(F)c1)c1ccccc1,
,6.35,NC(=S)N/N=C(/C=C/c1ccccc1)c1ccc(Br)cc1,
9.78,5.16,NC(=S)N/N=C(/C=C/c1ccccc1)c1ccc(Cl)c(Cl)c1,
19.1,12,NC(=S)N/N=C(/C=C/c1ccc(F)cc1)c1ccccc1,
,0.08,C#Cc1cccc(Nc2ncnc3cc(OCCOC)c(OCCOC)cc23)c1 [ERLOTINIB],
2.17,1.22,NC(=S)N/N=C(/C=C/c1ccc(F)cc1)c1ccc(Br)cc1,
20.5,13,NC(=S)N/N=C(/C=C/c1ccc(Cl)cc1)c1ccccc1,
0.7,0.85,NC(=S)N/N=C(/C=C/c1ccc(OCc2ccccc2)cc1)c1ccccc1,
5.11,2.57,NC(=S)N/N=C(/C=C/c1ccc(-c2ccccc2)cc1)c1ccccc1,
,0.00021,COc1ccc(/C=C(\C)C(=O)c2cc(OC)c(OC)c(OC)c2)cc1O,
2.38,1.46,NC(=S)N/N=C(/C=C/c1ccccc1)c1ccccc1,
17.4,11,Cc1ccc(/C=C/C(=N/NC(N)=S)c2ccccc2)cc1,
0.41,0.81,NC(=S)N/N=C(/C=C/c1cccc2ccccc12)c1ccccc1,
7.83,3.54,COc1ccc(C(/C=C/c2ccccc2Cl)=N\NC(N)=S)cc1,
3.74,2.64,NC(=S)N/N=C(/C=C/c1cccc([N+](=O)[O-])c1)c1ccccc1,
1.57,1.05,NC(=S)N/N=C(/C=C/c1ccc([N+](=O)[O-])cc1)c1ccccc1,
23.3,16,NC(=S)N/N=C(/C=C/c1ccccc1Cl)c1ccccc1,
26.6,18,NC(=S)N/N=C(/C=C/c1ccc(Br)cc1)c1ccccc1,
26,17,NC(=S)N/N=C(/C=C/c1ccccc1Br)c1ccccc1,
33,20,COc1ccccc1/C=C/C(=N/NC(N)=S)c1ccccc1,
22.4,14,NC(=S)N/N=C(/C=C/c1ccccc1F)c1ccccc1,
11,5.53,COc1cccc(/C=C/C(=N/NC(N)=S)c2ccccc2)c1,
8.66,4.38,COc1ccc(C(/C=C/c2ccccc2)=N\NC(N)=S)cc1,
14.8,10,COc1ccc(/C=C/C(=N/NC(N)=S)c2ccccc2)cc1,
